Source: PMC2174413 (Environmental Health Perspectives, 2007)

Tests used:
[1] = test system: cysteine dioxygenase type I (CDO1) mRNA; assay: Real-time RT-PCR of CDO1 steady-state mRNA in treated TE 671 cells; assay type: cell-based, human; settings: 24 hr, 0.005–0.5 μM, ΔΔCt method, HPRT1 internal standard
In short: (§1)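 TE 671 cells were pre-grown 72 hr in phenol red–free DMEM, plated at 4 ×10⁴ cells/well in 10% dialyzed FCS medium, equilibrated 24 hr, and dosed 24 hr (DMSO carrier, quadruplicate per dose). Total RNA (1 μg) was reverse-transcribed with poly T primers for 60 min at 42°C. SYBR Green qPCR used 60°C annealing, 44 cycles and a melt curve, with samples in quadruplicate; mean ± SE.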

[2] = test system: sulfite oxidase (SUOX) mRNA; assay: Real-time RT-PCR of SUOX steady-state mRNA in treated TE 671 cells; assay type: cell-based, human; settings: 24 hr, 0.005–0.5 μM, ΔΔCt method, HPRT1 internal standard
In short: as §1

[3] = test system: 3′-phosphoadenosine 5′-phosphosulfate synthase 1 (PAPSS1) mRNA; assay: Real-time RT-PCR of PAPSS1 steady-state mRNA in treated TE 671 cells; assay type: cell-based, human; settings: 24 hr, 0.005–0.5 μM, ΔΔCt method, HPRT1 internal standard
In short: as §1

[4] = biological target: T1, human DHEA sulfotransferase (SULT 2A1) (Homo sapiens, UniProt Q06520); assay: Inhibition of sulfation of tritiated DHEA by SULT 2A1 in human liver cytosol; assay type: biochemical
T1 sequence (Q06520 1-285): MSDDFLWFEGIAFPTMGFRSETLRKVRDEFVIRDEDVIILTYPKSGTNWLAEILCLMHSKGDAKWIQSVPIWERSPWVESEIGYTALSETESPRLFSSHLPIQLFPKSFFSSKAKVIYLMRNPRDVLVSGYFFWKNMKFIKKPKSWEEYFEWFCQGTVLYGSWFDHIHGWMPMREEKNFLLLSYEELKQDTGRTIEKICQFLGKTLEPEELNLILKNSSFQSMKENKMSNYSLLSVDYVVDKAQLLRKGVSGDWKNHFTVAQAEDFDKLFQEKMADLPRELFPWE

[5] = test system: SULT 2A1; settings: read-out: Km of SULT 2A1 for DHEA; ref Chang et al. 2001; cited from earlier work

Compound	CDO1 mRNA expression level relative to undosed control [1]	SUOX mRNA expression level relative to undosed control [2]	PAPSS1 mRNA expression level relative to undosed control [3]	Ki [4] [µM]	Km [5] [µM]
Oc1ccc(Cl)cc1Cl [2,4-dichlorophenol]	did not show significant decreases	did not show significant decreases	did not show significant decreases	–	–
Cc1cc(O)ccc1Cl [4-chloro-3-methylphenol]	did not show significant decreases	did not show significant decreases	did not show significant decreases	–	–
CCCCCCCCCc1ccc(O)cc1 [4-n-Nonylphenol, 4-n-nonylphenol]	–	–	very significant dose-dependent decrease	10.5 ± 0.6	–
CC(C)(C)CC(C)(C)c1ccc(O)cc1 [4-tert-Octylphenol, 4-tert-octylphenol]	–	–	–	2.8 ± 0.1	–
CC(C)(c1ccc(O)cc1)c1ccc(O)cc1 [Bisphenol A, bisphenol A]	–	–	–	16.3 ± 0.8	–
C[C@]12CC[C@H](O)CC1=CC[C@@H]1[C@@H]2CC[C@]2(C)C(=O)CC[C@@H]12 [DHEA, dehydroepiandrosterone]	–	–	–	–	~2
CCCCOC(=O)c1ccccc1C(=O)OCCCC [Dibutyl phthalate, dibutyl phthalate]	–	–	–	21.5 ± 1.4	–
CC(C)CCCCCCCOC(=O)c1ccccc1C(=O)OCCCCCCCC(C)C [Diisodecyl phthalate, diisodecyl phthalate]	–	–	clear decreasing trend	–	–
CCCCC(CC)COC(=O)c1ccccc1C(=O)OCC(CC)CCCC (stereo not drawn) [bis(2-ethylhexyl)phthalate]	–	significant dose-dependent decreases	significant dose-dependent decreases	–	–
bisphenol A dimethacrylate	did not affect	decreased in a dose-dependent manner	decreased in a dose-dependent manner	–	–
